Drawing on ChEMBL document CHEMBL1124924, “Aromatic thiazole derivatives: structurally novel and selective serotonin-3 receptor antagonists” (J Med Chem, 1990), this text covers Response, Ki and inhibition in vivo for 10 compounds.

Test [1] concerns Rattus norvegicus. Kind of test: Percent response to 100 ug/kg serotonin was determined as blockade of serotonin-induced bradycardia in anesthetized rat. In kind it is functional. The essentials: (§1)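 Rat von Bezold–Jarisch reflex, read as blockade of serotonin-induced bradycardia. Test compound and serotonin were both given iv through a cannula in the right femoral vein.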
The target in test [2] is T1, Serotonin 3 (5-HT3) receptor (Rattus norvegicus, UniProt P35563+Q9JJ16).
T1 sequence (P35563 whole entry): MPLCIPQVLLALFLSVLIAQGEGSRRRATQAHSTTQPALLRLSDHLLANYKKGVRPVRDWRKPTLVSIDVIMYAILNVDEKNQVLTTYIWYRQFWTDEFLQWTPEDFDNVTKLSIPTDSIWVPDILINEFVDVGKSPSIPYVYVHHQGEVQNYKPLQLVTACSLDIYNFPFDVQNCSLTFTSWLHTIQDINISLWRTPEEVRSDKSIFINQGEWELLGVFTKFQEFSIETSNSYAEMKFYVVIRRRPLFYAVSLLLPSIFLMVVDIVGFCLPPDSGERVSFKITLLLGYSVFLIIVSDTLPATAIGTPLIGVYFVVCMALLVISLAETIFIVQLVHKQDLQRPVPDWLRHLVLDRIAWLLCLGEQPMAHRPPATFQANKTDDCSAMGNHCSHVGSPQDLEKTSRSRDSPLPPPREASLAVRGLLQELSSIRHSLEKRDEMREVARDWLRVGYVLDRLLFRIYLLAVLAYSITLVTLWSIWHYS
T1 sequence (Q9JJ16 whole entry): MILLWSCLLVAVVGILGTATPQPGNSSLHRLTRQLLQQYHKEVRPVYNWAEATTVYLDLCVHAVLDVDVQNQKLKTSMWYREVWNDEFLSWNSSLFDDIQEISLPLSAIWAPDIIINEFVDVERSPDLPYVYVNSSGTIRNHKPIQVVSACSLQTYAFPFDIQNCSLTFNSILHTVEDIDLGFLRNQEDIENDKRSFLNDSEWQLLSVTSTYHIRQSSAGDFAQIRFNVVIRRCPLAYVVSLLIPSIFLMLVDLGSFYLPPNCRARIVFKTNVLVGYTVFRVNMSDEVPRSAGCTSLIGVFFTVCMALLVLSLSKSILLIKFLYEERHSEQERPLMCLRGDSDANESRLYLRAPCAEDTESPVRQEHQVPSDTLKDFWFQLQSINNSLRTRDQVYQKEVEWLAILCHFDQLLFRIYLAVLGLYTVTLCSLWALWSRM
In words: In vitro displacement of [3H]ICS-205-930 from 5-hydroxytryptamine 3 receptor in cultured NG-108-15 […] cells. A general note: Displacement assays read how much labelled ligand stays bound in the presence of the test substance.

Test [3] has as its system Rattus norvegicus. Kind of test: Percent inhibition of serotonin-induced B-J reflex (Bezold-Jarisch reflex)in the right femoral vein of rat at a dose of 50 ug/kg. In kind it is functional. The essentials:
(§2)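 Rats given test compound and serotonin intravenously through a cannula in the right femoral vein. Von Bezold-Jarisch reflex read as blockade of serotonin-induced bradycardia. Otherwise run by a previously published procedure.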

Test [4] relates to Rattus norvegicus. In words: Percent inhibition of serotonin-induced B-J reflex (Bezold-Jarisch reflex)in the right femoral vein of rat at a dose of 10 ug/kg. In kind it is functional. The essentials:
as §2

Test [5] concerns Rattus norvegicus. In words: (§3) Percent inhibition of serotonin-induced B-J reflex (Bezold-Jarisch reflex)in the right femoral vein of rat at a dose of 100 ug/kg. In kind it is functional. The essentials: as §1
The test system of test [6] is Rattus norvegicus. In words: (§4) Percent inhibition of serotonin-induced B-J reflex (Bezold-Jarisch reflex)in the right femoral vein of rat at a dose of 2 ug/kg. In kind it is functional. The essentials:
as §2

The subject of test [7] is Rattus norvegicus. Described as §3. In kind it is functional. The essentials:
as §2
This is another data set of the same source.

Test [8] concerns Rattus norvegicus. Kind of test: Percent inhibition of serotonin-induced B-J reflex (Bezold-Jarisch reflex)in the right femoral vein of rat at a dose of 1 mg/kg po. In kind it is functional.
Test [9] relates to Rattus norvegicus. In words: Percent inhibition of serotonin-induced B-J reflex (Bezold-Jarisch reflex)in the right femoral vein of rat at a dose of 20 ug/kg. In kind it is functional. An outline of the steps:
as §1

Test [10] concerns Rattus norvegicus. Described as §4. It is filed as functional. An outline of the steps: as §1
The source holds these as a separate data set.

In general, Ki refers to a measure of affinity in units of concentration, obtained from inhibition or displacement. Lower therefore signals higher affinity. The term inhibition in vivo denotes the percentage by which the read-out fell short of the control. High values mean strong suppression, low ones little suppression. In the case of `Cc1[nH]c2ccc(O)cc2c1CCN`, the Response in the test with Rattus norvegicus [1] is recorded as 41%. Also, in [2], the Ki was found to be 1220 nM. The compound further registered an inhibition in vivo at 0.05 mg/kg in the test on Rattus norvegicus [3] of 66%. The inhibition in vivo at 0.01 mg/kg in the test on Rattus norvegicus [4] was 23%.
`Cc1nc(Cc2nc(-c3ccccc3)cs2)c[nH]1` returned a Response in the test with Rattus norvegicus [1] of 0%. This compound returned an inhibition in vivo at 0.1 mg/kg with Rattus norvegicus [5] of 7%. This compound also came in with an inhibition constant Ki in test [2] of 226 nM.
Turning to `c1ccc(-c2csc(Cc3c[nH]cn3)n2)cc1`, the Response in the test with Rattus norvegicus [1] turned out to be 80%. This compound also showed a Ki in [2] of 0.99 nM. Besides, in the test with Rattus norvegicus [6], the inhibition in vivo at 0.002 mg/kg came to 41%.
`Cc1nccn1Cc1nc(-c2c[nH]c3ccccc23)cs1` came in with a Response with Rattus norvegicus [1] of 0%. The same compound showed an inhibition in vivo at 0.1 mg/kg with Rattus norvegicus [5] of 7%. The compound also gave an inhibition constant Ki in test [2] of more than 1000 nM.
In turn, `Cc1[nH]cnc1Cc1nc(-c2c[nH]c3ccccc23)cs1` returned a Response in the test with Rattus norvegicus [1] of 0%. Besides, the Ki in test [2] is 10.4 nM. Further, the inhibition in vivo at 0.1 mg/kg in the test with Rattus norvegicus [7] was 45%.
Take `Cc1[nH]cnc1Cc1nc(-c2ccccc2)cs1`: the Response in the test with Rattus norvegicus [1] stood at 0%. Testing at 1 mg/kg in the test with Rattus norvegicus [8] gave an inhibition in vivo of 67%. The affinity in test [2], expressed as Ki, was 1.5 nM. Also, at 0.002 mg/kg the inhibition in vivo in the test with Rattus norvegicus [6] was 11%. Also, at 0.02 mg/kg the inhibition in vivo in the test with Rattus norvegicus [9] was 86%.
`N=C(N)NCc1nc(-c2c[nH]c3ccccc23)cs1` came in with a Response in the test on Rattus norvegicus [1] of 60%. The compound further returned an inhibition in vivo at 1 mg/kg in the test on Rattus norvegicus [8] of 0%. Also, in [2], affinity was put at a Ki of 3.3 nM. In the test on Rattus norvegicus [10], this compound displayed an inhibition in vivo at 0.002 mg/kg of 51%. Moreover, in the test with Rattus norvegicus [9], the inhibition in vivo at 0.02 mg/kg stood at 82%.
`c1ccc2c(-c3csc(Cc4c[nH]cn4)n3)c[nH]c2c1` displayed a Response with Rattus norvegicus [1] of 14%. The compound also registered a Ki in [2] of 14.2 nM. Also, at 0.1 mg/kg the inhibition in vivo in the test on Rattus norvegicus [7] was 63%.
On to `Cc1nccn1CC1CCc2c(c3ccccc3n2C)C1=O` (centres undefined) [ONDANSETRON], for which the Response with Rattus norvegicus [1] was found to be 0%. This compound also gave an inhibition in vivo at 0.002 mg/kg with Rattus norvegicus [10] of 43%. In the test with Rattus norvegicus [9], the inhibition in vivo at 0.02 mg/kg is 90%.
Compound `CN1[C@@H]2CC[C@H]1C[C@@H](OC(=O)c1c[nH]c3ccccc13)C2` [TROPISETRON] returned a Response in the test on Rattus norvegicus [1] of 0%. Further, the inhibition in vivo at 0.002 mg/kg in the test with Rattus norvegicus [6] stood at 76%.
